Measured values published in ChEMBL document CHEMBL1157562, “Piperazinyl glutamate pyridines as potent orally bioavailable P2Y12 antagonists for inhibition of platelet aggregation” (J Med Chem, 2010).

Experiments:
[1] = Antiplatelet aggregation activity against adenosine diphosphate-induced human platelet rich plasma assessed as inhibition of platelet aggregation by turbidimetric method; type: functional; details: Homo sapiens, Platelet, Plasma
Summary of the method: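 Human PRP, prepared by two-step centrifugation and adjusted to 330 000 platelets/μL with PPP. Compound was preincubated 5 min at 37 °C in 0.5% DMSO, then 20 μM ADP was added. OD626 was read kinetically for 15 min at 37 °C with mixing between reads.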

Platelet = assay: Relative potency, ratio of IC50 for drug to IC50 for AZD-6140 for platelet aggregation in human platelet rich plasma; type: functional
[2] = Half life in Sprague-Dawley rat at 2 mg/kg, iv and 5 mg/kg, po; type: ADME, organism-based; details: in vivo
Summary of the method: (§1)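 Rats received 2 mg/kg iv infusion or 5 mg/kg po, in 50% PEG400/40% PBS/10% ethanol.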

P2Y purinoceptor 12 = P2Y purinoceptor 12 (Homo sapiens, UniProt Q9H244); assay: Displacement of [33P]ADP from human recombinant P2Y12 receptor expressed in CHO cells; type: cell-based
P2Y purinoceptor 12, sequence (Q9H244 whole entry): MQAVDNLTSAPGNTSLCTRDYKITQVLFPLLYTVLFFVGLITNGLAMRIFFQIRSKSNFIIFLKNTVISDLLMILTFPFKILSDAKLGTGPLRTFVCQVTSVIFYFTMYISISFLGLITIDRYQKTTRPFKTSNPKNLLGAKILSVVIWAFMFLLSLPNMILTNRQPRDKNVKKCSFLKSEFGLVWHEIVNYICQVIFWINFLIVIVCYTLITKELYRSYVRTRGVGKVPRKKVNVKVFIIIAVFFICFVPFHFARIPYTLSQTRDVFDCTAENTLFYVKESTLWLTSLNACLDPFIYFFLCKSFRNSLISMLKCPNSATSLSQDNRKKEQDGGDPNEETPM
Summary of the method: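 Washed membranes from CHO cells expressing synthetic human P2Y12, incubated 1 h at room temperature with 0.2 nM 33P-MeSADP in 50 mM Tris/100 mM NaCl/1 mM EDTA. Compound was tested as a 7-point 3-fold series in triplicate. Nonspecific binding was defined with 300 nM 2-MeSADP, followed by filtration.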

[3] = Volume of distribution at steady state in Sprague-Dawley rat at 2 mg/kg, iv and 5 mg/kg, po; type: ADME, organism-based; details: in vivo, read-out: Vdss; summary of the method: as §1
[4] = Clearance in Sprague-Dawley rat at 2 mg/kg, iv and 5 mg/kg, po; type: ADME, organism-based; details: in vivo; summary of the method: as §1

SMILES | IC50 [1] | Ratio IC50 (Platelet) | half-life [2] | Ki (P2Y purinoceptor 12) | Vd [3] | clearance [4]
CCCCCOC(=O)N1CCN(C(=O)[C@H](CCC(=O)O)NC(=O)c2cc(OC(=O)N3CCOCC3)cc(-c3ccccc3)n2)CC1 | 1700 nM | 0.99 | 96 min | 4.8 nM | 31 L/kg | 220 mL/min/kg
CCCCCOC(=O)N1CCN(C(=O)[C@H](CCC(=O)O)NC(=O)c2cc(N3CCC(CN(C)C)CC3)cc(-c3ccccc3)n2)CC1 | – | 1.3 | 18 min | – | 2.1 L/kg | 92 mL/min/kg
CCCCCOC(=O)N1CCN(C(=O)[C@H](CCC(=O)O)NC(=O)c2cc(OC(=O)N3CCCC3)cc(-c3ccccc3)n2)CC1 | 1800 nM | 1 | 36 min | 7.7 nM | 2.3 L/kg | 46 mL/min/kg
CCCCCOC(=O)N1CCN(C(=O)[C@H](CCC(=O)O)NC(=O)c2cc(OCC3CCN(C)CC3)cc(-c3ccccc3)n2)CC1 | 330 nM | 0.62 | 36 min | 5.3 nM | 6.9 L/kg | 130 mL/min/kg
CCCCCOC(=O)N1CCN(C(=O)[C@H](CCC(=O)O)NC(=O)c2cc(OC3CCN(C(C)=O)CC3)cc(-c3ccccc3)n2)CC1 | 1800 nM | 1.8 | 12 min | 3.6 nM | 0.58 L/kg | 36 mL/min/kg
CCCCCOC(=O)N1CCN(C(=O)[C@H](CCC(=O)O)NC(=O)c2cc(OCC3CCNCC3)cc(-c3ccccc3)n2)CC1 | 820 nM | 0.82 | 12 min | 4.5 nM | 1.3 L/kg | 62 mL/min/kg
CCCCCOC(=O)N1CCN(C(=O)[C@H](CCC(=O)O)NC(=O)c2cc(OC(=O)N(C)CC3CCOCC3)cc(-c3ccccc3)n2)CC1 | 470 nM | 0.82 | 78 min | 45 nM | 8.6 L/kg | 109 mL/min/kg
CCCCCOC(=O)N1CCN(C(=O)[C@H](CCC(=O)O)NC(=O)c2cc(C(=O)N3CCC(OC)CC3)cc(-c3ccccc3)n2)CC1 | 460 nM | 0.99 | 15 min | 3.2 nM | 1.2 L/kg | 54 mL/min/kg
CCCCCOC(=O)N1CCN(C(=O)[C@H](CCC(=O)O)NC(=O)c2cc(N3CCC(N(C)C)CC3)cc(-c3ccccc3)n2)CC1 | 1800 nM | 2.1 | 18 min | 22 nM | 2.3 L/kg | 81 mL/min/kg
CCCCCOC(=O)N1CCN(C(=O)[C@H](CCC(=O)O)NC(=O)c2cc(CCCNCC(C)C)cc(-c3ccccc3)n2)CC1 | 1000 nM | 1.5 | 36 min | 12 nM | 5.6 L/kg | 112 mL/min/kg
CCOC(=O)N1CCN(C(=O)[C@H](CCC(=O)O)NC(=O)c2cc(N3CCOCC3)cc(-c3ccccc3)n2)CC1 | 25000 nM | 22 | 42 min | 39 nM | 3.4 L/kg | 58 mL/min/kg
CCOC(=O)N1CCN(C(=O)[C@H](CCC(=O)O)NC(=O)c2cc(N3CCCCC3)cc(-c3ccccc3)n2)CC1 | 29000 nM | 34 | 24 min | 112 nM | 1.3 L/kg | 34 mL/min/kg
CCCCCOC(=O)N1CCN(C(=O)[C@H](CCC(=O)O)NC(=O)c2cc(OC3CCN(CCOC)CC3)cc(-c3ccccc3)n2)CC1 | 1700 nM | 1.7 | 38.4 min | 9.9 nM | 5.2 L/kg | 94 mL/min/kg
CCCCCOC(=O)N1CCN(C(=O)[C@H](CCC(=O)O)NC(=O)c2cc(CCCN(C)C)cc(-c3ccccc3)n2)CC1 | 1300 nM | 1.3 | 60 min | 1 nM | 3.2 L/kg | 38 mL/min/kg
CCCCCOC(=O)N1CCN(C(=O)[C@H](CCC(=O)O)NC(=O)c2cc(C(=O)N3CCC(N(C)C)CC3)cc(-c3ccccc3)n2)CC1 | 580 nM | 1 | 12 min | 5.4 nM | 0.77 L/kg | 37 mL/min/kg
CCCCCOC(=O)N1CCN(C(=O)[C@H](CCC(=O)O)NC(=O)c2cc(N3CCC(N4CCCC4)CC3)cc(-c3ccccc3)n2)CC1 | 1200 nM | 0.57 | 96 min | 9 nM | 7.3 L/kg | 52 mL/min/kg
CCCCCOC(=O)N1CCN(C(=O)[C@H](CCC(=O)O)NC(=O)c2cc(CCCN(CC)CC)cc(-c3ccccc3)n2)CC1 | 1100 nM | 1.6 | 66 min | 22 nM | 9.2 L/kg | 96 mL/min/kg
CCCCCOC(=O)N1CCN(C(=O)[C@H](CCC(=O)O)NC(=O)c2cc(OC3CCN(S(=O)(=O)CC)CC3)cc(-c3ccccc3)n2)CC1 | 5300 nM | 5 | – | 5.1 nM | – | –
CCCCCOC(=O)N1CCN(C(=O)[C@H](CCC(=O)O)NC(=O)c2cc(CCCOC)cc(-c3ccccc3)n2)CC1 | 5000 nM | 6.6 | – | 8.4 nM | – | –
CCCCOC(=O)N1CCN(C(=O)[C@H](CCC(=O)O)NC(=O)c2cc(OCCCCO)cc(-c3ccccc3)n2)CC1 | 4500 nM | 6.7 | – | 4.9 nM | – | –

SMILES | IC50 [1] | Ratio IC50 (Platelet) | half-life [2] | Ki (P2Y purinoceptor 12) | Vd [3] | clearance [4]
CCCCCOC(=O)N1CCN(C(=O)[C@H](CCC(=O)O)NC(=O)c2cc(OCCN)cc(-c3ccccc3)n2)CC1 | 2400 nM | 3 | – | 8.8 nM | – | –
CCCCCOC(=O)N1CCN(C(=O)[C@H](CCC(=O)O)NC(=O)c2cc(OC3CCN(C(C)C)CC3)cc(-c3ccccc3)n2)CC1 | 480 nM | 0.68 | – | 7 nM | – | –
CCCCCOC(=O)N1CCN(C(=O)[C@H](CCC(=O)O)NC(=O)c2cc(NCCOC)cc(-c3ccccc3)n2)CC1 | 3200 nM | 4.9 | – | 9.8 nM | – | –
CCCCCOC(=O)N1CCN(C(=O)[C@H](CCC(=O)O)NC(=O)c2cc(OCCC)cc(-c3ccccc3)n2)CC1 | 22000 nM | 28 | – | 18 nM | – | –
CCCCOC(=O)N1CCN(C(=O)[C@H](CCC(=O)O)NC(=O)c2cc(OCC3CCN(S(=O)(=O)CC)CC3)cc(-c3ccccc3)n2)CC1 | 3000 nM | 2.8 | – | 5.3 nM | – | –
CCCCCOC(=O)N1CCN(C(=O)[C@H](CCC(=O)O)NC(=O)c2cc(NC(=O)NCC3CCNCC3)cc(-c3ccccc3)n2)CC1 | 5600 nM | 3.8 | – | 1.4 nM | – | –
CCCCCOC(=O)N1CCN(C(=O)[C@H](CCC(=O)O)NC(=O)c2cc(OCC3CCN(C(C)C)CC3)cc(-c3ccccc3)n2)CC1 | 380 nM | 0.5 | 36 min | 5.5 nM | 3.4 L/kg | 63 mL/min/kg
CCCCCOC(=O)N1CCN(C(=O)[C@H](CCC(=O)O)NC(=O)c2cc(NC(=O)N3CCN(C)CC3)cc(-c3ccccc3)n2)CC1 | 11000 nM | 7.2 | – | 3.2 nM | – | –
CCCCCOC(=O)N1CCN(C(=O)[C@H](CCC(=O)O)NC(=O)c2cc(N3CCC(N)CC3)cc(-c3ccccc3)n2)CC1 | 1100 nM | 1.2 | 6 min | 17 nM | 0.38 L/kg | 32 mL/min/kg
CCCCCOC(=O)N1CCN(C(=O)[C@H](CCC(=O)O)NC(=O)c2cc(CCCCN(C)C)cc(-c3ccccc3)n2)CC1 | 1000 nM | 1 | – | 3.3 nM | – | –
CCCCCOC(=O)N1CCN(C(=O)[C@H](CCC(=O)O)NC(=O)c2cc(C(=O)N(C)CCCC)cc(-c3ccccc3)n2)CC1 | 1800 nM | 3.3 | – | 5.8 nM | – | –
CCCCCOC(=O)N1CCN(C(=O)[C@H](CCC(=O)O)NC(=O)c2cc(C(=O)N3CCOCC3)cc(-c3ccccc3)n2)CC1 | 710 nM | 1 | 14.4 min | 4.4 nM | 1.1 L/kg | 51 mL/min/kg
CCCCCOC(=O)N1CCN(C(=O)[C@H](CCC(=O)O)NC(=O)c2cc(C(=O)N3CCN(C)CC3)cc(-c3ccccc3)n2)CC1 | 530 nM | 0.72 | – | 5.8 nM | – | –
CCCCOC(=O)N1CCN(C(=O)[C@H](CCC(=O)O)NC(=O)c2cc(OCC3CCCCN3)cc(-c3ccccc3)n2)CC1 (stereo partly drawn) | 1800 nM | 2 | – | 11 nM | – | –
CCCCCOC(=O)N1CCN(C(=O)[C@H](CCC(=O)O)NC(=O)c2cc(OC3CCNCC3)cc(-c3ccccc3)n2)CC1 | 500 nM | 0.64 | – | 3.5 nM | – | –
CCCCOC(=O)N1CCN(C(=O)[C@H](CCC(=O)O)NC(=O)c2cc(OCC3CCN(C(=O)OCC)CC3)cc(-c3ccccc3)n2)CC1 | 4000 nM | 2.2 | – | 7.6 nM | – | –
CCCCCOC(=O)N1CCN(C(=O)[C@H](CCC(=O)O)NC(=O)c2cc(CCC(=O)N(C)C)cc(-c3ccccc3)n2)CC1 | 2900 nM | 2.7 | – | 2.1 nM | – | –
CCCCCCOC(=O)N1CCN(C(=O)[C@H](CCC(=O)O)NC(=O)c2cc(O)cc(-c3ccccc3)n2)CC1 | 21000 nM | 21 | – | 20 nM | – | –
CCCCCOC(=O)N1CCN(C(=O)[C@H](CCC(=O)O)NC(=O)c2cc(OCC3CCN(CCOC)CC3)cc(-c3ccccc3)n2)CC1 | 550 nM | 0.73 | 53.4 min | 5.3 nM | 10.9 L/kg | 141 mL/min/kg
